# Published values pooled from the literature.
# Lines come from different studies, so protocols differ.
# Cell line: HEK293
# Effect on: cell growth or viability
SMILES,assay,setting,endpoint,value
O=C(Nc1cccc([N+](=O)[O-])c1)c1cccc(C(F)(F)F)c1,resazurin,48 h,CC50,> 20 µM
NC1=CC2=NCCc3c[nH]c(c32)C1=O,MTT,72 h,CC50,0.1 µM
O=C(Nc1cccc([N+](=O)[O-])c1)c1ccccc1,resazurin,48 h,CC50,> 20 µM
CCCc1cc(=O)oc2cc(OCc3cc(=O)c(O)co3)ccc12,CCK-8,"12 µM, 24 h",viability,97.9%
Cn1cc2c3c1C(=O)C(NCCc1ccc(O)cc1)=CC3=[N+](C)CC2,MTT,72 h,CC50,0.23 µM
COc1ccc2c(c1)c(=O)c(C(=O)NN)cn2Cc1ccccc1,resazurin,48 h,CC50,> 20 µM
O=C(Nc1cccc([N+](=O)[O-])c1)c1ccc(C(F)(F)F)cc1,resazurin,48 h,CC50,> 20 µM
O=C1C(NCCc2ccc(O)cc2)=CC2=NCCc3c[nH]c1c32,MTT,72 h,CC50,3 µM
CC(C)C[C@H](NC(=O)[C@H](Cc1ccccc1)NC(=O)c1cnccn1)B(O)O,resazurin,48 h,CC50,0.008 µM
COC(CNC1=CC2=NCCc3c[nH]c(c32)C1=O)c1c[nH]c2ccccc12 (stereo not drawn),MTT,72 h,CC50,4 µM
O=C(Nc1cccc(C(F)(F)F)c1)c1cccc(C(F)(F)F)c1,resazurin,48 h,CC50,15.6 µM
O=C(N/N=C/c1ccc([N+](=O)[O-])o1)c1cn(Cc2ccccc2)c2ccccc2c1=O,resazurin,48 h,CC50,> 20 µM
O=C(Nc1ccc([N+](=O)[O-])cc1)c1ccc(F)cc1,resazurin,48 h,CC50,> 20 µM
COc1ccc2c(c1)c(=O)c(C(=O)NN)cn2Cc1ccc(C)cc1,resazurin,48 h,CC50,> 20 µM
O=C1C(NCCc2c[nH]c3ccccc23)=CC2=NCCc3c[nH]c1c32,MTT,72 h,CC50,3.1 µM
